Measured values of several laboratories.
Protocols differ between the studies behind these lines.
HTR1A: 5-hydroxytryptamine receptor 1A (HTR1A, Homo sapiens, UniProt P08908)
M-phase phosphoprotein 8 chromodomain: M-phase phosphoprotein 8, chromodomain (Homo sapiens, UniProt Q99549)
ESR1: Estrogen receptor (ESR1, Homo sapiens, UniProt P03372)
AChE: AChE (Phlebotomus papatasi, UniProt M1F887)

With `NCCc1c[nH]c2ccc(Cl)cc12` the Ki was 5.5 nM (HTR1A; ligand displacement, radioligand).
For `CCN(CCCC[C@H](NC(=O)[C@H](C)NC(=O)[C@H](C)NC(=O)[C@H](Cc1ccccc1)NC(=O)c1cccnc1)C(=O)N[C@@H](CO)C(N)=O)C(C)C`, the IC50 was 3400 nM (M-phase phosphoprotein 8 chromodomain; cell-free assay, TR-FRET).
For `C[C@]12CC[C@H]3[C@@H](CCC4=C[C@@H](O)CC[C@@H]43)[C@@H]1CC[C@@H]2O`, the IC50 was 134 nM (ESR1; ligand displacement).
`C=CC[N+](C)(C)c1ccc(CCC(=O)CCc2ccc([N+](C)(C)CC=C)cc2)cc1` gave an IC50 of 30 nM (AChE; enzyme activity, inhibitor).
The IC50 of `CCN(CCCC[C@H](NC(=O)[C@H](CC(C)C)NC(=O)[C@H](C)NC(=O)[C@H](CC1CCCCC1)NC(=O)c1cccnc1)C(=O)N[C@@H](CO)C(N)=O)C(C)C` is reported as 1500 nM (M-phase phosphoprotein 8 chromodomain; cell-free assay, TR-FRET).
With `NCCc1c[nH]c2ccc(F)cc12` the Ki was 18 nM (HTR1A; ligand displacement, radioligand).
The IC50 of `CNC(=O)Oc1ccc2c(c1)[C@]1(C)CCN(C)[C@@H]1N2C` is reported as 9 nM (AChE; enzyme activity, inhibitor).
The EC50 of `C[C@]1(O)CC[C@H]2[C@@H]3CCC4=CC(=O)CCC4=C3CC[C@@]21C` is reported as 4230 nM (ESR1; reporter gene, agonist).
